These results are taken from article PMC9977173 (Science Advances, 2023).

One data set has as its system EJ xenograft tumor. The data set is described as follows: Antitumor efficiency in EJ xenograft mice. The format is in vivo, mouse. The note with it: 18 days; intravenous; PepCXCR4 and bsGP 500 μM, plerixafor 100 μM, 100 μl. Put shortly:
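BALB/c nude mice (6 to 8 weeks, 16 to 18 g) received 5 × 10⁶ EJ cells in 100 µl s.c. in the right flank. Mice were randomised into groups of n = 6. Saline, test compound (500 µM, 100 µl) or plerixafor (100 µM, 100 µl) was given i.v. by tail vein once a day for five doses. Tumor volume was measured by calipers and body weight recorded every other day.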

The test system of data set [1] is MB49-Luc orthotopic bladder cancer. The note with it: mouse, in vivo.
Data set [2] deals with CXCR4 (breast and pancreatic cancer). The note with it: cited from earlier work.
Data set [3] deals with pErk and pAkt (CXCR4 downstream) in EJ cells. The data set is described as follows: Western blot of Erk and Akt phosphorylation in EJ cells. The format is cell-based, human. The note with it: 50 μM, 24 hours. Put shortly: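 EJ cells were lysed in buffer with protease inhibitor and centrifuged 15 min; protein was measured by BCA. 30 µg protein was run on SDS-PAGE and transferred to PVDF. Membranes were blocked 1 to 2 h at room temperature in 5% nonfat milk, 0.1% Tween 20, 10 mM TBS. Primary antibody was applied overnight at 4°C, then secondary for 1 to 2 h at room temperature. Detection was by chemiluminescence.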
(In western blotting, separated proteins are transferred to a membrane and probed.)

In another data set the test system is orthotopic bladder tumor. Type of data set: in vivo, mouse. The note with it: 500 μM, 100 μl, intravesical instillation. Put shortly: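 Once bladder tumor growth was confirmed, test compound (500 µM, 100 µl) was instilled intravesically and kept in the bladder for 60 min. Whole-body fluorescence was scanned with IVIS at 1, 4, 8, 12, 24, 48 and 72 h. The bladder was exteriorised and imaged ex vivo at 1 h after infusion.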

A further data set concerns RAW264.7 cells. The data set is described as follows: Cell viability. The format is cell-based. The conditions noted are these: 50 μM, 24 hours, CCK-8; n = 3. Put shortly: (§1)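 Cells were seeded at 5 × 10⁴ per well in RPMI 1640 and cultured overnight at 37°C, 5% CO₂. Test compound was added at 10, 20, 50, 100, 200 or 500 µM for 24 h, then CCK-8 for 2 h at 37°C. Absorbance was read at 450 nm against a 690 nm reference. Viability = (A_s − A_b)/(A_c − A_b) × 100% versus saline-treated wells. Run in triplicate.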

The test system of a further data set is EJ cells. The data set is described as follows: Cell viability. The format is cell-based, human. The conditions noted are these: 50 μM, 24 hours, CCK-8; n = 3. An outline of the steps:
as §1

The test system of data set [4] is CD86^+ and CD206^+ TAMs, CD4^+ and CD8^+ T cells. The data set is described as follows: Multiplex immunofluorescence of whole tumor slices. The format is in vivo, mouse. The note with it: MB49-Luc, C57BL/6, 500 μM, 100 μl, every other day, five times.
For a further data set, the target named is CD206 (Homo sapiens, UniProt P22897). The conditions noted are these: read-out: Kd of mannose; cited from earlier work.
CD206, sequence (P22897 19-1456, species assumed): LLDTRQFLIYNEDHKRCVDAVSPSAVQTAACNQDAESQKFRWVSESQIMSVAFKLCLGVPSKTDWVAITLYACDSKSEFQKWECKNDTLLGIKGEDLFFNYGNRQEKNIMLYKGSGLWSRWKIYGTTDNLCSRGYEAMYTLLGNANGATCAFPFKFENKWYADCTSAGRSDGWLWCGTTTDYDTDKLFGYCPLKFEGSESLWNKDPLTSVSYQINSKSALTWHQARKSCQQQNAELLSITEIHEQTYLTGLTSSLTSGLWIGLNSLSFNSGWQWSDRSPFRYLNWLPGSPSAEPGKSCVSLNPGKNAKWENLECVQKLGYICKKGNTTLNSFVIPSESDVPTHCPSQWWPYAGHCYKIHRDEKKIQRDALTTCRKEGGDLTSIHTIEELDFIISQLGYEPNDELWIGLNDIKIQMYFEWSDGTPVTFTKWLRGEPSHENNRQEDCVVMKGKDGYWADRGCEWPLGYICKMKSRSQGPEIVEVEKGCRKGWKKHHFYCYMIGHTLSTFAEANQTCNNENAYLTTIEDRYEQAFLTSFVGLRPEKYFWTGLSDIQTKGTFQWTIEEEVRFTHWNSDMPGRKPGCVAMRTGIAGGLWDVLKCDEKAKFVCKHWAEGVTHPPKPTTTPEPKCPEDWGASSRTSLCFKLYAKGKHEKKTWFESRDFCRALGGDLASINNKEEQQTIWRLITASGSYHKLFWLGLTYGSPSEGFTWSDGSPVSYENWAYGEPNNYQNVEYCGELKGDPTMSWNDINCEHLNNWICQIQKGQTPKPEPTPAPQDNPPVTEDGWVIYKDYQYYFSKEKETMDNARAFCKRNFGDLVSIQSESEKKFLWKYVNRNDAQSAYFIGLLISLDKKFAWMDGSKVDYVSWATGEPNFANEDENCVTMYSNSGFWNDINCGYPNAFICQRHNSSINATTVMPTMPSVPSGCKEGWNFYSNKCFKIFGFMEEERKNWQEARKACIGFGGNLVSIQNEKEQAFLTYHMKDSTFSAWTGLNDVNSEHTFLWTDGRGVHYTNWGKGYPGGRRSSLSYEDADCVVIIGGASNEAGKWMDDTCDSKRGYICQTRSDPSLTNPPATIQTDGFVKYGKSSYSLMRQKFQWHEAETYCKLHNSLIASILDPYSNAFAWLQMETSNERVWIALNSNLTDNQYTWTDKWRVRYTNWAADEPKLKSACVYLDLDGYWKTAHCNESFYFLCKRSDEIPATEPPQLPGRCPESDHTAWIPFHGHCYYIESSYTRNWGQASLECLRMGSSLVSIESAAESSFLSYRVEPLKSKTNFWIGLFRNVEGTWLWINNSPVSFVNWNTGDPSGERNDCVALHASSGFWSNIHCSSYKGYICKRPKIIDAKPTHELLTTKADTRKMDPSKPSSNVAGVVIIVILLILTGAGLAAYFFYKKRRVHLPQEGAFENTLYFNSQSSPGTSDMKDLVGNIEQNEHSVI

For the compound `c1cc(CN2CCCNCCNCCCNCC2)ccc1CN1CCCNCCNCCCNCC1` [plerixafor], the “tumor growth inhibition rate, EJ xenograft” value in the data set on EJ xenograft tumor was 32%. In data set [1], the recurrence rate is recorded as 100% and the “survival rate at 60 days” value is given as 0%. Moreover, the “effect on tumor apoptosis, metastasis and intratumoral Tregs” value in data set [2] was “substantially promote tumor apoptosis, reduce tumor metastasis, and selectively decrease intratumoral Tregs”.

Turning to LGASWHRPDK [PepCXCR4], in data set [3], the “phosphorylation of Erk and Akt” value was “did not substantially alter”. Moreover, the “fluorescence signal at the tumor site” value with orthotopic bladder tumor is recorded as “evident fluorescence signals”. Besides, the “effect on viability of RAW264.7 cells” value with RAW264.7 cells was “no substantial impact”. Also, the “effect on viability of EJ cells” value with EJ cells is listed as “no substantial impact”. For the same compound, in [4] (saline 1.74%), the “CD4^+ T cells in whole tumor slice” value is given as 2.37%. The “tumor-infiltrating CD8^+ T cells in whole tumor slice” value in [4] (saline 3.43%) is 4.04%. Besides, the “tumor growth inhibition rate, EJ xenograft” value with EJ xenograft tumor is 19%.

For the compound `OC[C@H]1OC(O)[C@@H](O)[C@@H](O)[C@@H]1O` (some centres unmarked) [mannose], at CD206, the Kd (as a rule, the equilibrium constant for the complex coming apart) was around 1000 µM.

With `C[C@H]1c2cccc(O)c2C(=O)C2=C(O)[C@]3(O)C(=O)C(C(N)=O)=C(O)[C@@H](N(C)C)[C@@H]3[C@@H](O)[C@@H]21` [Dox, doxycycline], in data set [1], the recurrence rate came out at 89% and the “survival rate at 60 days” value was 11%.
